Measured values collected from several papers.
Each line is one published result; the experiments were not run side by side.
Target: Inhibitor of nuclear factor kappa-B kinase subunit epsilon (IKBKE, Homo sapiens, UniProt Q14164)
Sequence (Q14164 1-716, as in one of the studies): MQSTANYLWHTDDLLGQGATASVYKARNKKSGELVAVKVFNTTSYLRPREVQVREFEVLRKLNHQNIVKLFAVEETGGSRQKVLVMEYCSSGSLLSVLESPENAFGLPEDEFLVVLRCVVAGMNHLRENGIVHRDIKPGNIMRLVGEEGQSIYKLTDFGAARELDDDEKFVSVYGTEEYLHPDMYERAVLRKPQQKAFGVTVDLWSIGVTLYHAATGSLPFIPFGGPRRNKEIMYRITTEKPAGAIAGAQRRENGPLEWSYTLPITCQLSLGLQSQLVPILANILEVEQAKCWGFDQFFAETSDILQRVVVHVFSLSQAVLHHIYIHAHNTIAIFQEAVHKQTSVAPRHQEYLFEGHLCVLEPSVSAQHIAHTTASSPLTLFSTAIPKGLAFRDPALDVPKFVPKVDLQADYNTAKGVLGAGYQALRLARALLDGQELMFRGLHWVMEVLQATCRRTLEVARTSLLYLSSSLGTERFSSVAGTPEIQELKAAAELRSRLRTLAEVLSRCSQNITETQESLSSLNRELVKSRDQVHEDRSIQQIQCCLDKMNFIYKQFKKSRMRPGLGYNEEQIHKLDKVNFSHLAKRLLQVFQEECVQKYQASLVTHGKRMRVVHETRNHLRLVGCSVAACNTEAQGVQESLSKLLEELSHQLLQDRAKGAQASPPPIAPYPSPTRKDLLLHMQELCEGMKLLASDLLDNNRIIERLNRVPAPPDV

The remaining activity of `Cc1nn(CC(F)(F)F)cc1Nc1ncc(C2CC2)c(NCc2ccc(S(N)(=O)=O)cc2)n1` is reported as 43% (enzyme activity; inhibitor; radiometric; 1 µM).
`Nc1nc(Nc2ccc(S(N)(=O)=O)cc2)nn1C(=O)c1c(F)cccc1F` gave a remaining signal of 95.9% (cell-free assay; 0.5 µM).
The remaining activity of `O=C(NCCCNc1ccnc(Nc2cccc(NC(=O)N3CCCC3)c2)n1)C1CCC1` is reported as 33% (enzyme activity; inhibitor; radiometric; 1 µM).
`CC(=O)C1=C(C)N(c2cccc(C(F)(F)F)c2)C(=O)N[C@@H]1c1ccc(C#N)nc1` has a remaining binding of 98.2% (cell-free assay; competition with immobilised ligand; 1 µM).
With `COc1ccc(COc2ccc(Cc3cnc(N)nc3N)cc2OC)cc1` the remaining signal was 96.7% (cell-free assay; 0.5 µM).
With `NS(=O)(=O)c1ccc(CNc2nc(Nc3cccc(NC(=O)N4CCCC4)c3)ncc2C2CC2)cc1` the remaining activity was 52% (enzyme activity; inhibitor; radiometric; 1 µM).
For `O=C(N[C@H]1CCCCC/C=C\C2C[C@@]2(C(=O)O)NC(=O)[C@@H]2C[C@@H](Oc3ccncc3)CN2C1=O)OC1CCCC1` (stereo partly shown), the remaining binding was 100% (binding; competition with immobilised ligand; 1 µM).
`CCCS(=O)(=O)Nc1ccc(F)c(C(=O)c2c[nH]c3ncc(-c4ccc(Cl)cc4)cc23)c1F` gave an inhibition of less than 10% (enzyme activity; inhibitor; 1 µM).
With `NS(=O)(=O)c1ccc(CNc2ccnc(Nc3cccc(NC(=O)N4CCCC4)c3)n2)cc1` the remaining activity was 79% (enzyme activity; inhibitor; radiometric; 1 µM).
`Cc1c(NC(=O)c2cc(C(N)=O)nc3cc(F)ccc23)c(C(F)(F)F)nn1Cc1ccc(C#N)cc1` has a remaining binding of 75% (cell-free assay; competition with immobilised ligand; 1 µM).
With `CC/C(=N\NC(=O)NCc1cccc(O)c1)c1ccc(O)c(C)c1O` the inhibition was -0.4% (enzyme activity; inhibitor; 0.1 µM).
The activity vs control of `COc1cc(/C=C/C(=O)CC(=O)/C=C/c2ccc(O)c(OC)c2)ccc1O` is reported as 72% (enzyme activity; inhibitor; 1 µM).
The remaining signal of `CCN(CC)CCNC(=O)c1c(C)[nH]c(/C=C2\C(=O)Nc3ccc(F)cc32)c1C` is reported as 45.6% (cell-free assay; 0.5 µM).
For `Cc1c[nH]c2nccc(Oc3c(F)cc(Nc4cc(Cl)nc(N)n4)cc3F)c12`, the remaining binding was 93% (cell-free assay; competition with immobilised ligand; 0.1 µM).
`O=C1c2ccccc2-c2n[nH]c3cccc1c23` has an activity vs control of 88.9% (enzyme activity; inhibitor; 0.5 µM).
For `COc1cc2ncnc(Nc3ccc(Oc4ccccc4)cc3C)c2cc1OC`, the inhibition was 5% (enzyme activity; inhibitor; 1 µM).
With `O=c1nc(-c2ccccn2)sc2ccccc12` the remaining binding was 100% (binding; competition with immobilised ligand; 1 µM).
For `O=C(Nc1cccc(Nc2ncc(Br)c(NCCc3cnc[nH]3)n2)c1)N1CCCC1`, the remaining activity was 44% (enzyme activity; inhibitor; radiometric; 1 µM).
`CC(C)CC(=O)N1CCc2nc(-c3ccc(Br)cc3)nc(N(C)Cc3ccccc3)c2C1` has a remaining binding of 100% (cell-free assay; competition with immobilised ligand; 0.1 µM).
`c1cc(CN2CCOCC2)cc(Nc2nccc(NCCc3cnc[nH]3)n2)c1` has a remaining activity of 80% (enzyme activity; inhibitor; radiometric; 1 µM).
The remaining binding of `CCC(=O)N[C@H]1CC[C@@H](C(=O)N(C)c2ccc(-c3nc4ccccc4o3)cc2)C1` is reported as 52% (cell-free assay; competition with immobilised ligand; 1 µM).
The remaining activity of `Cc1nn(CC(F)(F)F)cc1Nc1nccc(NCc2ccc(S(N)(=O)=O)cc2)n1` is reported as 73% (enzyme activity; inhibitor; radiometric; 1 µM).
